Measured values taken from ChEMBL document CHEMBL1148717, “Design, synthesis, and biological evaluation of Plasmodium falciparum lactate dehydrogenase inhibitors” (J Med Chem, 2007).

How the values were obtained:
[1] = target: T1, Malate dehydrogenase, cytoplasmic (Sus scrofa, UniProt P11708); assay: Inhibition of pig cytosolic MDH
T1 sequence (P11708 whole entry): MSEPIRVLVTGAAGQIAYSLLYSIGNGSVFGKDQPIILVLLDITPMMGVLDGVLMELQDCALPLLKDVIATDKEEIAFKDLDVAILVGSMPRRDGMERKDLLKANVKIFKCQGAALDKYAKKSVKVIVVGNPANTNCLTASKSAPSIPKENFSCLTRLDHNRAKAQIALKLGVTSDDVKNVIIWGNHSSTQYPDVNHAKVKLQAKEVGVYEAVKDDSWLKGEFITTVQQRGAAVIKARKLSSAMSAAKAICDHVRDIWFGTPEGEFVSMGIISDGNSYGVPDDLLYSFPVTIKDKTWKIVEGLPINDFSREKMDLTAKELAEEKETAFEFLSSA
Method in brief: (§1)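 Recombinant P. falciparum LDH and MDH, bovine heart LDH, and porcine heart mitochondrial and cytosolic MDH were each assayed in 50 mM potassium phosphate (pH 7.0) with 200 µM pyruvate. Reactions were started with 250 µM NADH, and the fall in A340 was followed for 5 min at 25 °C. Compounds were first screened at 50 and 100 µg/mL. Those giving over 50% inhibition at 50 µg/mL were retested for IC50.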

[2] = target: Lactate dehydrogenase (Plasmodium falciparum, UniProt Q0PJ46); assay: Inhibition of Plasmodium falciparum LDH; method in brief: as §1
Sequence of Lactate dehydrogenase (Q0PJ46 whole entry): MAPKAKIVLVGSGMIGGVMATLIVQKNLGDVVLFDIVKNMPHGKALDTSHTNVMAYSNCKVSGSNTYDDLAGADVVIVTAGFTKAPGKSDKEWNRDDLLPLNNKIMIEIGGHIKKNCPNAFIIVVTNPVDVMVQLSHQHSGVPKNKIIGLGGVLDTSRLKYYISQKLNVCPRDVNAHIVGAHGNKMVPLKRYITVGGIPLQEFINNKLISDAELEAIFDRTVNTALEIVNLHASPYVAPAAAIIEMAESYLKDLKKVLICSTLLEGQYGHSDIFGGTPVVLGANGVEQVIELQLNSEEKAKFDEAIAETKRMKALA

[3] = target: T2, Malate dehydrogenase, mitochondrial (Sus scrofa, UniProt P00346); assay: Inhibition of pig heart mitochondrial MDH; method in brief: as §1
T2 sequence (P00346 whole entry): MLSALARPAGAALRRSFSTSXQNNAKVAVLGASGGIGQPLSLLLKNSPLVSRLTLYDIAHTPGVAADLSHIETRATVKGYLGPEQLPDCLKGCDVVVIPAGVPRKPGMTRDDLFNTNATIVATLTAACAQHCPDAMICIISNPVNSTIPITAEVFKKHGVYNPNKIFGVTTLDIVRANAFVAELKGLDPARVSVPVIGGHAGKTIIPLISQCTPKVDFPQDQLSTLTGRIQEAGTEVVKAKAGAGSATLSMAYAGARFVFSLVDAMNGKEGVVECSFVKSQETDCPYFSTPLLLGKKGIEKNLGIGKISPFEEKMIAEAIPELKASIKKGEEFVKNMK

[4] = target: T3, Malate dehydrogenase (Plasmodium falciparum, UniProt Q6VVP7); assay: Inhibition of Plasmodium falciparum MDH; method in brief: as §1
T3 sequence (Q6VVP7 whole entry): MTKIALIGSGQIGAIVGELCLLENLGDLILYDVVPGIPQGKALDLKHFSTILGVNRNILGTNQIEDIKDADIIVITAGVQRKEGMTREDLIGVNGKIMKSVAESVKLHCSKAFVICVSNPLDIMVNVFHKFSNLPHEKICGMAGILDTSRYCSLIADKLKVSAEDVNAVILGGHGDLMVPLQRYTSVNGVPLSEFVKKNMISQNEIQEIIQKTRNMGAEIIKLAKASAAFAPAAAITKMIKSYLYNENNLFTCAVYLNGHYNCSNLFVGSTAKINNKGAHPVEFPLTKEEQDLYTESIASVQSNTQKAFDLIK

[5] = Inhibition of bovine heart LDH; parameters: species or system Bos taurus
[6] = Selectivity for Plasmodium falciparum LDH over bovine heart LDH

SMILES | IC50 [1] | IC50 ([2]; read-out: IC50) [µM] | IC50 [3] [µM] | IC50 ([4]; read-out: IC50) [µM] | IC50 ([1]; read-out: IC50) [µM] | IC50 [2] | IC50 [5] | IC50 [4] | IC50 ([5]; read-out: IC50) [µM] | Ratio IC50 [6]
COc1cc(CCOc2cc(O)c3c(=O)cc(C(=O)O)oc3c2)ccc1NC(=O)C(=O)O | Not Active | 191 | > 225 | > 225 |  |  |  |  |  | 
O=C(O)C(=O)Nc1ccc(CCOc2cc(O)c3c(=O)cc(C(=O)O)oc3c2)cc1 | Not Active | > 241 | 96.7 | > 241 |  |  |  |  |  | 
N#Cc1cc(CCOc2cc(O)c3c(=O)cc(C(=O)O)oc3c2)ccc1NC(=O)C(=O)O |  |  | 17.1 |  | 13.6 | Not Active | Not Active | Not Active |  | 
COc1ccc(CNC(=O)c2cc(=O)c3c(O)cc(OCCc4ccc(NC(=O)C(=O)O)c(C#N)c4)cc3o2)cc1 |  | 8.25 | 5.91 | 86.9 | 10.9 |  |  |  | > 179 | 22
COc1cc(COc2cc(O)c3c(=O)cc(C(=O)O)oc3c2)ccc1NC(=O)C(=O)O |  | 87.3 | 64 | 48.3 | > 232 |  |  |  |  | 
COc1ccc(CNC(=O)c2cc(=O)c3c(O)cc(OCCc4ccc(NC(=O)C(=O)O)c(OC)c4)cc3o2)cc1 |  | 1.75 | 0.39 | 2.66 | 6.31 |  |  |  | 11.4 | 
NC(=O)C(=O)O [OXAMATE] |  | 92.5 | > 2000 | > 2000 | > 2000 |  |  |  |  | 
COc1ccc(CNC(=O)c2cc(=O)c3c(O)cc(OCCc4ccc(NC(=O)C(=O)O)cc4)cc3o2)cc1 |  | 3.13 | 2.72 | 6.76 | 4.88 |  |  |  | > 187 | 59
Cc1cc2c(C(C)C)c(O)c(O)c(C=O)c2c(O)c1-c1c(C)cc2c(C(C)C)c(O)c(O)c(C=O)c2c1O [GOSSYPOL] |  | 2.64 | 2.8 | 2.03 | 5.8 |  |  |  | 9.54 | 
